We go through 14 compounds from ChEMBL document CHEMBL1128210, “Structure-activity relationship of omeprazole and analogues as Helicobacter pylori urease inhibitors” (J Med Chem, 1995).

Series [1] deals with Helicobacter pylori. Kind of series: Urease activity in wild type H pylori, CCUG 15818, at 100 uM. The essentials: (§1)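 CCUG 15818 grown 3 days at 37 °C microaerophilic on Columbia blood agar, washed three times in PBS at assay pH, set to A560 0.3. Cells preincubated with compound (MeOH or DMSO, ≤1% solvent) for 30 min at 37 °C, then mixed 1:1 with 200 mM urea for 10 min. Ammonia read by nitroprusside-catalysed phenol–hypochlorite at A650 against (NH4)2SO4. Compound colour blank subtracted; expressed as % of control.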

Series [2] relates to Helicobacter pylori. Kind of series: Urease activity in H pylori, CCUG 15818, at 10 uM. In short, it runs like this:
as §1

Series [3] concerns Helicobacter pylori. The series can be described thus: Urease activity was determined in wild type-H pylori, CCUG 15818, at a concentration of 1 uM. The essentials:
as §1

Series [4] in a line: Half life at pH 7 is a measure of the rate by which the compound is converted to the active species. The class given is ADME. The settings on record: buffer.
Series [5] in a line: Relative retention time of the compound. The class given is ADME.
Series [6] can be described thus: pKa value of the compound (benzimidazole ring substitutions dependent). The class given is physicochemical. Conditions: read-out: pKabz.
A short description of series [7]: pKa value of the compound (pyridine ring substitutions dependent). The class given is physicochemical. The settings on record: read-out: pKapy.
The subject of series [8] is Helicobacter pylori. Kind of series: Urease activity was determined in wild type-H pylori, CCUG 15818, at a concentration of 100 nM. The essentials: (§2)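 Washed whole cells grown 3 days at 37 °C under microaerophilic conditions, resuspended in PBS at assay pH to A560 = 0.3. Compound (in MeOH or DMSO, ≤1% solvent) preincubated 30 min at 37 °C with shaking. 200 mM urea added 1:1; stopped after 10 min with phenol–nitroprusside/hypochlorite reagents, 15 min colour, A650 vs (NH4)2SO4 standard; percent of control.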

Series [9] concerns Helicobacter pylori. The series can be described thus: Urease activity was determined in wild type-H pylori, CCUG 15818, at a concentration of 10 nM. In short, it runs like this: as §2
Series [10] has as its system Helicobacter pylori. The series can be described thus: Urease activity was determined in wild type-H pylori, CCUG 15818, at a concentration of 1 nM. The essentials: as §2
Series [11] in a line: Half life at pH 6 is a measure of the rate by which the compound is converted to the active species. Conditions: buffer.
Series [12] relates to Helicobacter pylori. The series can be described thus: Urease activity was determined in wild type-H pylori, CCUG 15818, at a concentration of 1 uM at pH 6.
Series [13] can be described thus: Relative retention time at pH 6. The settings on record: buffer. The class given is ADME.
Series [14] deals with Helicobacter pylori. Kind of series: Urease activity was determined in wild type-H pylori, CCUG 15818, at a concentration of 100 uM at pH 6.
Series [15] in a line: pKa value of the compound (pyridine ring substitutions dependent) at pH 6. Conditions: read-out: pKapy. The class given is physicochemical.
In series [16] the test system is Helicobacter pylori. The series can be described thus: Urease activity was determined in wild type-H pylori, CCUG 15818, at a concentration of 10 uM at pH 6.
The nature of series [17]: pKa value of the compound (benzimidazole ring substitutions dependent) at pH 6. It counts as physicochemical. The settings on record: read-out: pKabz.
Series [18] relates to Helicobacter pylori. Kind of series: Urease activity was determined in wild type-H pylori, CCUG 15818 in the presence of beta mercaptoethanol at a concentration of 100 uM. The essentials:
(§3)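 Intact CCUG 15818 cells (A560 0.3, washed in PBS) preincubated 30 min at 37 °C with compound at 1, 10 or 100 μM plus 100 μM β-mercaptoethanol. Urea was then added 1:1 from a 200 mM solution. After 10 min, ammonia was measured by indophenol (phenol–hypochlorite/nitroprusside) absorbance at 650 nm and expressed as % of control.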

Series [19] has as its system Helicobacter pylori. The series can be described thus: Urease activity was determined in wild type-H pylori, CCUG 15818 in the presence of beta mercaptoethanol at a concentration of 10 uM. In short, it runs like this:
as §3

For series [20], the system named is Helicobacter pylori. Kind of series: Urease activity was determined in wild type-H pylori, CCUG 15818 in the presence of beta mercaptoethanol at a concentration of 1 uM. The essentials:
as §3

Regarding `COc1ccnc(C[S+]([O-])c2nc3c(F)cc(F)cc3[nH]2)c1` (configuration not stated), the Urease activity (% of control) in series [1] worked out at 80%; in series [2] it was 89%; in series [3], 106%. This compound gave a half-life in series [4] of 32 h. In addition, the “Log k'o” value in series [5] is reported as 0.09. In addition, the values for the pKa in series [6] and in series [7] were 7.6 and 4.1, respectively.
As for `NP(N)(=O)NC(=O)c1ccc(F)cc1`, the figures for the Control in series [8], in series [9] and in series [10] were 0%, 10% and 80%, respectively.
Turning to `COc1ccnc(C[S+]([O-])c2nc3c(F)cccc3[nH]2)c1` (configuration not stated), the values for the Urease activity (% of control) in [1], in [2] and in series [3] were 58%, 95% and 93%, respectively. For the same compound, in series [4], the half-life is 23 h. Moreover, the “Log k'o” value in [5] was 0.26. The pKa came to 7.5 in [6] and 4.4 in series [7].
For `COc1ccnc(C[S+]([O-])c2nc3cc(F)c(F)cc3[nH]2)c1OC` (configuration not stated), the half-life in series [4] turned out to be 69 h. Further, the “Log k'o” value in [5] came to 0.6. In addition, the pKa in series [6] came out at 7.8; in series [7], 3.6.
`COc1c(OCC2CC2)ccnc1C[S+]([O-])c1nc2cc(F)ccc2[nH]1` (configuration not stated): the Urease activity (% of control) worked out at 84% in [1], 94% in [2] and 104% in [3]. Besides, the half-life in series [4] is 50 h. The “Log k'o” value in series [5] amounted to 1.16. In addition, the pKa in series [6] is 8.4; in series [7], 3.8.
Turning to `COc1ccc2[nH]c(SCc3ncc(C)c(OC)c3C)nc2c1`, the Urease activity (% of control) stood at 99% in series [1], 101% in [2] and 109% in series [3].
For `COc1ccc2[nH]c([S+]([O-])Cc3ncc(C)c(OC)c3C)nc2c1` (configuration not stated) [OMEPRAZOLE], the half-life in [11] was 0.917 h; in series [4], 23 h. Besides, the Urease activity (% of control) turned out to be 64% in [1], 96% in series [2] and 109% in series [3]. For the same compound, the Control in series [12] worked out at 115%; in series [14], 28%; in series [16], 88%. The “Log k'o” value in series [13] and in series [5] was 0.83 in each case. Further, the pKa in series [15] was determined as 4; in series [6] it was 8.7; in series [17], 8.7; in series [7], 4.
For the compound `COc1ccnc(C[S+]([O-])c2nc3cc(CO)ccc3[nH]2)c1C` (configuration not stated), the Urease activity (% of control) in series [1] was found to be 32%; in [2], 38%; in [3] it was 72%. In [4], this compound registered a half-life of 1 h. In series [5], the “Log k'o” value is 0.18. The values for the pKa in series [6] and in series [7] were 8.6 and 4.7, respectively.
Consider `COc1ccc2[nH]c([S+]([O-])Cc3nccc(OC(C)C)c3C)nc2c1` (configuration not stated), for which the Urease activity (% of control) amounted to 0% in series [1], 35% in series [2] and 86% in series [3]. The compound further came in with a half-life in series [4] of 1.5 h. Also, the “Log k'o” value in [5] is 1.22. For the same compound, the pKa came to 8.9 in series [6] and 5.1 in [7].
Turning to `Cc1c(OCC(F)(F)F)ccnc1C[S+]([O-])c1nc2ccccc2[nH]1` (configuration not stated) [LANSOPRAZOLE], the results for the Urease activity (% of control) in series [1], in series [2] and in series [3] were 29%, 103% and 105%, respectively. Besides, the half-life in [4] is 13 h. For the same compound, the “Log k'o” value in [5] amounted to 1.1. For the same compound, the pKa in [6] stood at 8.7; in series [7], 3.9.
For `COc1ccnc(C[S+]([O-])c2nc3cc4c(cc3[nH]2)CCC4)c1C` (configuration not stated), the Urease activity (% of control) in [1] was 0%; in series [2], 35%; in [3], 36%. In addition, the half-life in [4] turned out to be 1.17 h. In addition, the “Log k'o” value in series [5] is listed as 1.21. Besides, the results for the pKa in series [6] and in series [7] were 9.4 and 4.9, respectively.
Regarding `CCOc1ccnc(C[S+]([O-])c2nc3ccccc3[nH]2)c1C` (configuration not stated), the Urease activity (% of control) in series [1] came out at 8%; in series [2] it was 38%; in [3], 76%. Moreover, the half-life in series [4] was determined as 0.9 h. Also, the “Log k'o” value in series [5] is on record as 0.92. For the same compound, the pKa was found to be 8.8 in series [6] and 4.9 in series [7].
`Cc1cc(C)c(C[S+]([O-])c2nc3cc(Cl)ccc3[nH]2)nc1C` (configuration not stated): the Urease activity (% of control) amounted to 164% in series [1], 105% in series [2] and 97% in series [3].
As for `COc1ccnc(C[S+]([O-])c2nc3cc(C(C)(C)C)ccc3[nH]2)c1C` (configuration not stated), the Urease activity (% of control) in [1] worked out at 1%; in series [2], 42%. The values for the Control in series [18], in series [19] and in series [20] were 106%, 95% and 105%, respectively. Besides, the half-life in series [4] amounted to 1 h. In addition, the “Log k'o” value in series [5] turned out to be 1.55. The values for the pKa in series [6] and in series [7] were 9.1 and 4.8, respectively.
